Measured values reported in ChEMBL document CHEMBL2407055, “4-Substituted 2-Hydroxyisoquinoline-1,3(2H,4H)-diones as a Novel Class of HIV-1 Integrase Inhibitors” (ACS Med Chem Lett, 2013).
Converted amounts (≈) assume the structure as drawn.

Experiments:
[1] = molecular target: T1, Human immunodeficiency virus type 1 integrase (Human immunodeficiency virus 1, UniProt Q7ZJM1); experiment: Inhibition of HIV1 integrase overall inhibition using 5'-digoxigenin-labeled 5'-GACCCTTTTAGTCAGTGTGGAAAATCTCTAGCAGT-3' as substrate after 1 hr by ELISA
T1 sequence (Q7ZJM1 whole entry): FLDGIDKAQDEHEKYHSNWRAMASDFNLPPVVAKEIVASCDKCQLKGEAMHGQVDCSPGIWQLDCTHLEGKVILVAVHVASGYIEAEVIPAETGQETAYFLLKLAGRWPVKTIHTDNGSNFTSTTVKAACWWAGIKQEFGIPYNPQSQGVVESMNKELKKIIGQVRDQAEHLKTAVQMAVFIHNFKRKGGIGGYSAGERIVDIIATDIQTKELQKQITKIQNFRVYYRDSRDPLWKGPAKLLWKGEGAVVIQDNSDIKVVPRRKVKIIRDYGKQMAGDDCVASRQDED

[2] = Therapeutic index, ratio of CC50 for human MT4 cells to EC50 for HIV1 3B; format: cell-based; conditions: read-out: Ratio CC50/EC50
Outline: (§1)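 Anti-HIV-1 activity was measured in MT-4 cells. EC50 is the concentration that cuts HIV-1-induced cytopathic effect by 50%. CC50 is the concentration that lowers MT-4 cell viability by 50%. The therapeutic index is CC50/EC50.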

[3] = Cytotoxicity against human MT4 cells by MTT assay; format: cell-based; outline: as §1
[4] = molecular target: T1, Human immunodeficiency virus type 1 integrase; experiment: Inhibition of strand transfer activity of HIV1 integrase using pre-cleaved oligonucleotide as substrate after 1 hr by ELISA
[5] = tested on: Human immunodeficiency virus 1; experiment: Antiviral activity against HIV1 3B infected in human MT4 cells assessed as inhibition of virus-induced cytopathic effect by MTT assay; format: functional, organism-based; conditions: Human immunodeficiency virus 1, 3B; outline: as §1
[6] = molecular target: Human immunodeficiency virus type 1 integrase (Human immunodeficiency virus 1) (UniProt Q7ZJM1); experiment: Ratio of IC50 for strand transfer activity of HIV1 integrase to IC50 for HIV1 integrase overall inhibition
Sequence of Human immunodeficiency virus type 1 integrase (Human immunodeficiency virus 1) (Q7ZJM1 as listed by the source): as the sequence (Q7ZJM1 whole entry) above

[7] = molecular target: T1, Human immunodeficiency virus type 1 integrase; experiment: Inhibition of 3'-processing activity of HIV1 integrase using 32P-5'-TGTGGAAAATCTCTAGCAGT-3' and 5'-ACTGCTAGAGATTTTCCACA-3' as substrate after 1 hr by ELISA
[8] = molecular target: Human immunodeficiency virus type 1 reverse transcriptase (Human immunodeficiency virus 1, UniProt Q72547); experiment: Inhibition of HIV1 recombinant reverse transcriptase RNase H activity after 10 mins
Outline: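 In vitro assay of RT-associated RNase H function. IC50 is the concentration giving 50% inhibition of RNase H activity.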

[9] = n-octanol-PBS partition coefficient, log D of the compound at pH 7.4; format: physicochemical
[10] = Protein binding in human plasma; format: ADME, cell-free; conditions: read-out: PPB
[11] = molecular target: T1, Human immunodeficiency virus type 1 integrase; experiment: Inhibition of HIV1 integrase binding to LEDGF
[12] = Aqueous solubility of the compound in PBS at pH 7.4; format: physicochemical

IC50 [1] [µM]	IC50 [4] [µM]	Ratio IC50 [6]	IC50 [7] [µM]	IC50 [8] [µM]	logD [9]	fraction unbound [10]	IC50 [11] [µM]	solubility [12] [µM]	Structure (SMILES)	selectivity ratio [2]	CC50 [3] [µM]	EC50 [5] [µM]
0.03	0.2	–	–	–	–	–	–	–	O=C(NCCc1ccc(F)cc1)C1C(=O)N(O)C(=O)c2ccccc21 (stereo not given)	24	124	5.08
0.02	0.277	10	1.58	16.6	–	–	–	–	COc1ccc(NC(=O)C2C(=O)N(O)C(=O)c3ccccc32)cc1Cl (stereo not given)	3.7	12.3	3.34
> 250	> 250	–	–	–	–	–	–	–	CN1C(=O)c2ccccc2C(C(=O)NCc2ccc(F)cc2)C1=O (stereo not given)	–	> 250	> 250
0.08	0.03	–	–	–	–	–	–	–	O=C(NCc1ccccc1)C1C(=O)N(O)C(=O)c2ccccc21 (stereo not given)	41.7	130	3.12
0.235	0.307	–	–	–	–	–	–	–	COc1ccc(CNC(=O)C2C(=O)N(O)C(=O)c3ccccc32)cc1OC (stereo not given)	–	125	> 125
0.056	0.099	–	0.06	0.36	0.56	0.001	> 100	190 (≈ 62.4 µg/mL)	O=C(NCc1ccc(F)cc1)C1C(=O)N(O)C(=O)c2ccccc21 (stereo not given)	86.3	202	2.34
0.01	0.11	10	–	7.31	–	–	–	–	O=C(Nc1cccc(F)c1)C1C(=O)N(O)C(=O)c2ccccc21 (stereo not given)	25.9	64	2.47
0.8	1.12	–	–	–	–	–	–	–	O=C(Nc1ccc(F)cc1)C1C(=O)N(O)C(=O)c2ccccc21 (stereo not given)	65.4	114	1.75
–	–	–	–	–	–	–	–	–	Cc1nnc(C(=O)NC(C)(C)c2nc(C(=O)NCc3ccc(F)cc3)c(O)c(=O)n2C)o1	–	> 8	–
5.21	5.6	–	–	–	–	–	–	–	CN(C(=O)C1C(=O)N(O)C(=O)c2ccccc21)c1ccccc1 (stereo not given)	–	107	> 107
1.19	1.03	–	–	–	–	–	–	–	COc1ccc(CNC(=O)C2C(=O)N(O)C(=O)c3ccccc32)cc1 (stereo not given)	6.7	118	17.6
0.673	0.296	–	–	0.13	–	–	–	–	O=C(NCCc1ccc(O)c(O)c1)C1C(=O)N(O)C(=O)c2ccccc21 (stereo not given)	–	63	> 63
0.205	0.258	–	–	0.9	–	–	–	–	O=C(NCc1ccc(O)c(O)c1)C1C(=O)N(O)C(=O)c2ccccc21 (stereo not given)	–	11	> 11
0.31	0.73	–	–	–	–	–	–	–	O=C(Nc1ccccc1)C1C(=O)N(O)C(=O)c2ccccc21 (stereo not given)	21.3	106	4.95
0.035	0.572	10	2.35	0.52	–	–	–	–	O=C(NCc1ccc(O)cc1O)C1C(=O)N(O)C(=O)c2ccccc21 (stereo not given)	> 16	> 125	7.94
0.076	0.084	–	–	14	–	–	–	–	Cc1ccc(CNC(=O)C2C(=O)N(O)C(=O)c3ccccc32)cc1 (stereo not given)	> 22	> 125	5.7
0.035	0.254	10	–	0.63	–	–	–	–	COc1ccc(CNC(=O)C2C(=O)N(O)C(=O)c3ccccc32)c(OC)c1 (stereo not given)	6.5	60.4	9.24
0.495	0.126	–	–	3.85	–	–	–	–	COc1ccc(CCNC(=O)C2C(=O)N(O)C(=O)c3ccccc32)cc1OC (stereo not given)	> 1.8	> 125	70.8
199	79	–	–	–	–	–	–	–	O=C1NC(=O)C(C(=O)NCc2ccc(F)cc2)c2ccccc21 (stereo not given)	–	> 250	> 250
